Test results taken from ChEMBL document CHEMBL1152237, “Sequence specific and high affinity recognition of 5'-ACGCGT-3' by rationally designed pyrrole-imidazole H-pin polyamides: thermodynamic and structural studies” (Bioorg Med Chem, 2008).
Calls of active or inactive are those of the source. The rule behind the calls is not given here.

Key:
[1] = Binding affinity to 5'ACGCGT3' sequence of cognate DNA by surface plasmon resonance method
Procedure, shortened: (§1)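 SPR at 25 °C in degassed MES buffer (200 mM Na+, 10 mM MES, 1 mM EDTA, surfactant P20, pH 6.25). DNA hairpins were immobilized to about 400 RU, with one flow cell left blank. Ligand (0.1–400 nM) was injected at 20 µL/min for 12.5 min, then dissociated for 20 min. The surface was regenerated with 500 mM NaCl/25 mM NaOH. Global 1:1 kinetic fit; Keq = ka/kd.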

Nucleic Acid [2] = assay: Binding affinity to 5'ACCGGT3' sequence of non-cognate DNA assessed as change in melting temperature by thermal denaturation method; assay type: nucleic-acid assay
Procedure, shortened: (§2)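 Thermal melting in PO 0 buffer (10 mM sodium phosphate, 1 mM EDTA, pH 6.2). Oligonucleotides were reannealed first (70 °C for 1 min, then cooled to RT). Ramp from 25 to 95 °C at 0.5 °C/min, with Abs260 recorded every 0.5 °C. Tm was taken as the maximum of the first derivative, and ΔTm was the shift on ligand binding.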

Nucleic Acid [3] = assay: Binding affinity to 5'ACGCGT3' sequence of cognate DNA assessed as change in melting temperature by thermal denaturation method; assay type: nucleic-acid assay; procedure, shortened: as §2
[4] = Binding affinity to 5'ACGCGT3' sequence of cognate DNA at 0.5 uM by DnaseI footprinting assay
Procedure, shortened: (§3)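 DNA was incubated 30 min with ligand in TN buffer (10 mM Tris, 10 mM NaCl, pH 7). Digestion ran 3 min with DNase I in buffer containing NaCl, MgCl2 and MnCl2, then stopped on dry ice. Products were resolved on a 10% polyacrylamide/7.5 M urea gel and read by autoradiography.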

[5] = Binding affinity to 5'ACGTGT3' sequence of cognate DNA at 5 uM by DnaseI footprinting assay; procedure, shortened: as §3
Nucleic Acid [6] = assay: Binding affinity to 5'AAATTT3' sequence of non-cognate DNA assessed as change in melting temperature by thermal denaturation method; assay type: nucleic-acid assay; procedure, shortened: as §2
[7] = Binding affinity to 5'AAATTT3' sequence of non-cognate DNA by surface plasmon resonance method; procedure, shortened: as §1
[8] = Binding affinity to 5'ACCGGT3' sequence of non-cognate DNA by surface plasmon resonance method; procedure, shortened: as §1
[9] = Binding affinity to 5'ACGCGT3' sequence of cognate DNA assessed as exothermic enthalpy at 25 to 50 degC by isothermal titration colorimetry
[10] = Binding affinity to 5'AAATTT3' sequence of non-cognate DNA assessed as heat change by isothermal titration colorimetry
Procedure, shortened: (§4)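 ITC at 25, 30 and 35 °C. DNA (2 µM in PO 5) was titrated with ligand (0.5 mM in PO 5) in 3 µL injections every 300 s, 50 injections in total. One-site model fit, with a linear fit subtracted to remove non-specific heat. ΔG was taken from SPR Keq as −RT ln Keq.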

[11] = Binding affinity to 5'ACCGGT3' sequence of non-cognate DNA assessed as heat change by isothermal titration colorimetry; procedure, shortened: as §4

Structure (SMILES)	K [1]	ΔTm (Nucleic Acid [2]) [°C]	ΔTm (Nucleic Acid [3]) [°C]	Activity [4]	Activity [5]	ΔTm (Nucleic Acid [6]) [°C]	K [7]	K [8]	Activity [9]	Activity [10]	Activity [11]
CN(C)CCNC(=O)c1nc(NC(=O)c2cc(NC(=O)c3nc(NC(=O)c4cccn4C)cn3C)cn2C)cn1C	7.1 ×10⁶ /M	0.1	3	Active	Active	0.1	–	–	–	–	–
CN(C)CCNC(=O)c1nc(NC(=O)c2cc(NC(=O)c3nc(NC=O)cn3C)cn2CCOCCOCCn2cc(NC(=O)c3nc(NC=O)cn3C)cc2C(=O)Nc2cn(C)c(C(=O)NCCN(C)C)n2)cn1C	2 ×10¹⁰ /M	14.1	> 30	–	–	9.3	5 ×10⁵ /M	1.1 ×10⁸ /M	Active	inactive	inactive
CN(C)CCNC(=O)c1nc(NC(=O)c2cc(NC(=O)c3nc(NC=O)cn3C)cn2C)cn1C	1.9 ×10⁸ /M	1.1	7.8	–	–	0.9	5.3 ×10⁴ /M	2.2 ×10⁵ /M	–	inactive	inactive
